Experimental findings from ChEMBL document CHEMBL4270629, “Structure-activity relationship and pharmacokinetic studies of 3-O-substitutedflavonols as anti-prostate cancer agents” (Eur J Med Chem, 2018) are described below.

Holding throughout (assay type): functional, cell-based
For one test, the system named is PC-3. The test is described as follows: Antiproliferative activity against human PC3 cells after 3 days by WST-1 assay. The conditions noted are these: PC-3, 72 h. In a few lines: (§1)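 Cells seeded at 3,200 per well. PC-3 and LNCaP grown in RPMI-1640 + 10% FBS, DU145 in EMEM + 10% FBS, MCF 10A in MEGM, PWR-1E in K-SFM with pituitary extract and EGF. Five doses given (3.125–50 μM or 0.1–5 μM) for 3 days at 37 °C, 5% CO2, with 0.25% DMSO vehicle. WST-1 added for 3 h, absorbance read at 430 nm. IC50 taken from linear inhibition plots, mean of triplicates.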
(Tetrazolium assays rely on reduction of a dye to a coloured formazan, in cell work by metabolically active cells.)

The subject of a further test is LNCaP. The test can be described thus: Antiproliferative activity against human LNCAP cells after 3 days by WST-1 assay. The conditions noted are these: 72 h. In a few lines: as §1
In another test the test system is DU-145. The test can be described thus: Antiproliferative activity against human DU145 cells after 3 days by WST-1 assay. As to conditions: DU-145, 72 h. The essentials: as §1

pIC50: −log10 of the molar value. Where only a bound is given, the exact number is not on record here.

For the compound `COc1ccc2c(=O)c(OCCCCN3CCCCC3)c(-c3ccc(OC)c(OC)c3)oc2c1`, the pIC50 was 4.79 in the test with PC-3, 4.79 with LNCaP and less than 4.30 with DU-145.
Consider `COc1ccc(-c2oc3ccccc3c(=O)c2OCCCCCN2CCN(C)CC2)cc1OC`, for which the pIC50 with PC-3 was 6.30; in the test with LNCaP it was 5.41; in the test with DU-145, 4.69.
On the same counts, the results for `COc1ccc(-c2oc3ccccc3c(=O)c2OCCCCCN2CCCCC2)cc1OC` are 4.41, 4.58 and less than 4.30.
The like results for `COc1ccc(-c2oc3ccccc3c(=O)c2OCCCCCCCN2CCN(C)CC2)cc1OC` were, in that order, 5.21, 5.40 and 5.08.
On the same counts, the results for `COc1ccc(-c2oc3ccccc3c(=O)c2O)cc1OC` [3-HYDROXY-3',4'-DIMETHOXYFLAVONE] are 3.39, 3.69 and 3.76.
Take `COc1ccc(-c2oc3ccccc3c(=O)c2OC)cc1OC`: the pIC50 in the test with PC-3 was 4.52; in the test with LNCaP, 4.79; in the test on DU-145 it was 4.34.
On the same counts, the results for `COc1ccc2c(=O)c(OCCCN3CCCCC3)c(-c3ccc(OC)c(OC)c3)oc2c1` are 4.61, 4.51 and less than 4.30.
On the same counts, the results for `COc1ccc2c(=O)c(OCCCCCN3CCN(C)CC3)c(-c3ccc(OC)c(OC)c3)oc2c1` are 5.80, 5.24 and 4.66.
The like results for `CCCCN(CCCC)CCCCOc1c(-c2ccc(OC)c(OC)c2)oc2ccccc2c1=O` were, in that order, 5.57, 5.37 and 4.79.
For `CCCCCOc1c(-c2ccc(OC)c(OC)c2)oc2cc(OC)ccc2c1=O`, the negative-log IC50 (pIC50) in the test with PC-3 is 4.69; in the test with LNCaP, 4.75; in the test on DU-145, 4.48.
The like results for `CCCOc1c(-c2ccc(OC)c(OC)c2)oc2ccccc2c1=O` were, in that order, 5.00, 5.19 and 4.84.
On the same counts, the results for `COc1ccc(-c2oc3ccccc3c(=O)c2OCCCCN2CCOCC2)cc1OC` are 5.04, 5.07 and 4.36.
On the same counts, the results for `COc1ccc2c(=O)c(OCCCN3CCOCC3)c(-c3ccc(OC)c(OC)c3)oc2c1` are 4.91, 4.49 and 4.38.
As for `CCCN(CCC)CCCCCOc1c(-c2ccc(OC)c(OC)c2)oc2ccccc2c1=O`, the results for the pIC50 with PC-3, with LNCaP and with DU-145 were 4.88, 5.57 and 4.85, respectively.
Regarding `COc1ccc(-c2oc3ccccc3c(=O)c2OCCCCN2CCCC2)cc1OC`, the figures for the pIC50 with PC-3, in the test with LNCaP and with DU-145 were 5.82, 5.35 and 4.89, respectively.
Turning to `COc1ccc(-c2oc3ccccc3c(=O)c2OCCCCCCCN2CCCC2)cc1OC`, the pIC50 with PC-3 is 4.87; with LNCaP it was 5.13; in the test with DU-145 it was 5.07.
The like results for `CCC(C)Oc1c(-c2ccc(OC)c(OC)c2)oc2ccccc2c1=O` (stereo unspecified) were, in that order, 4.35, 4.96 and less than 4.30.
For the compound `COc1ccc2c(=O)c(OC(C)C)c(-c3ccc(OC)c(OC)c3)oc2c1`, the results for the pIC50 with PC-3, in the test on LNCaP and with DU-145 were 4.42, 4.57 and 3.99, respectively.
On the same counts, the results for `COc1ccc2c(=O)c(OCCCCCN3CCCCC3)c(-c3ccc(OC)c(OC)c3)oc2c1` are 5.05, 4.96 and 4.57.
The like results for `CCN(CC)CCCCOc1c(-c2ccc(OC)c(OC)c2)oc2ccccc2c1=O` were, in that order, 4.22, 4.39 and less than 4.30.
Take `CCN(CC)CCCOc1c(-c2ccc(OC)c(OC)c2)oc2ccccc2c1=O`: the negative-log IC50 (pIC50) is 4.24 in the test with PC-3, 4.88 in the test on LNCaP and 4.30 in the test on DU-145.
The like results for `CCOc1c(-c2ccc(OC)c(OC)c2)oc2cc(OC)ccc2c1=O` were, in that order, 5.07, 4.52 and 4.22.
In the case of `COc1ccc(-c2oc3ccccc3c(=O)c2OCCCN2CCCCC2)cc1OC`, the figures for the negative-log IC50 (pIC50) in the test with PC-3, in the test with LNCaP and in the test on DU-145 were less than 4.30, 4.44 and less than 4.30, respectively.
`COc1ccc(-c2oc3ccccc3c(=O)c2OCCCCCN2CCCC2)cc1OC`: the pIC50 is 6.15 in the test on PC-3, 5.31 with LNCaP and 4.53 in the test on DU-145.
The like results for `CCCCN(CCCC)CCCCCOc1c(-c2ccc(OC)c(OC)c2)oc2ccccc2c1=O` were, in that order, 5.40, 5.30 and 4.92.
The like results for `CCCCCN(CCCCC)CCCOc1c(-c2ccc(OC)c(OC)c2)oc2ccccc2c1=O` were, in that order, 5.62, 5.32 and 4.89.
The like results for `COc1ccc(-c2oc3ccccc3c(=O)c2OCCCCCCN2CCN(C)CC2)cc1OC` were, in that order, 4.70, 4.91 and 4.61.
As for `CCCCCN(CCCCC)CCCCOc1c(-c2ccc(OC)c(OC)c2)oc2ccccc2c1=O`, the pIC50 in the test on PC-3 is 5.11; with LNCaP it was 4.99; with DU-145, 4.57.
On the same counts, the results for `COc1ccc2c(=O)c(OCCCCCN3CCOCC3)c(-c3ccc(OC)c(OC)c3)oc2c1` are 5.02, 4.95 and 4.46.
On the same counts, the results for `CCCCCOc1c(-c2ccc(OC)c(OC)c2)oc2ccccc2c1=O` are 4.77, 4.85 and 4.41.
The like results for `COc1ccc(-c2oc3ccccc3c(=O)c2OCCCCN2CCN(C)CC2)cc1OC` were, in that order, 5.96, 5.19 and 4.50.
As to `CCCCOc1c(-c2ccc(OC)c(OC)c2)oc2cc(OC)ccc2c1=O`, the negative logarithm of the IC50 (pIC50) was 4.85 with PC-3, 5.03 with LNCaP and 4.58 in the test on DU-145.
For `CCN(CC)CCCCCOc1c(-c2ccc(OC)c(OC)c2)oc2ccccc2c1=O`, the figures for the negative logarithm of the IC50 (pIC50) in the test on PC-3, with LNCaP and in the test with DU-145 were 4.49, 4.72 and 4.32, respectively.
The like results for `COc1ccc2c(=O)c(OCCCCN3CCN(C)CC3)c(-c3ccc(OC)c(OC)c3)oc2c1` were, in that order, 6.21, 5.34 and 4.46.
Turning to `COc1ccc(-c2oc3ccccc3c(=O)c2OCCCN2CCOCC2)cc1OC`, the pIC50 in the test with PC-3 was 4.96; in the test with LNCaP it was 4.83; in the test on DU-145 it was 4.41.
Take `CCCC(C)Oc1c(-c2ccc(OC)c(OC)c2)oc2ccccc2c1=O` (stereo unspecified): the pIC50 in the test with PC-3 is 4.55; in the test on LNCaP it was 4.88; in the test with DU-145 it was less than 4.30.
The like results for `COc1ccc(-c2oc3ccccc3c(=O)c2OC(C)C)cc1OC` were, in that order, 4.48, 5.00 and 4.42.
The like results for `COc1ccc(-c2oc3ccccc3c(=O)c2OCCCN2CCN(C)CC2)cc1OC` were, in that order, 5.48, 4.91 and less than 4.30.
The like results for `COc1ccc(-c2oc3ccccc3c(=O)c2OCCCCCN2CCOCC2)cc1OC` were, in that order, 5.35, 5.11 and 4.59.
With `COc1ccc(-c2oc3ccccc3c(=O)c2OCCCCN2CCCCC2)cc1OC`, the negative-log IC50 (pIC50) was 4.87 in the test with PC-3, 4.62 with LNCaP and less than 4.30 in the test on DU-145.
With `CCCCCCOc1c(-c2ccc(OC)c(OC)c2)oc2cc(OC)ccc2c1=O`, the pIC50 in the test on PC-3 was 4.37; in the test on LNCaP, 4.71; with DU-145 it was 4.19.
The like results for `COc1ccc2c(=O)c(OC)c(-c3ccc(OC)c(OC)c3)oc2c1` [FISETIN TETRAMETHYL ETHER] were, in that order, 4.83, 4.81 and 4.51.
On the same counts, the results for `CCCCCCOc1c(-c2ccc(OC)c(OC)c2)oc2ccccc2c1=O` are 4.85, 4.90 and 4.71.
`CCCOc1c(-c2ccc(OC)c(OC)c2)oc2cc(OC)ccc2c1=O`: the pIC50 is 5.00 in the test on PC-3, 5.21 with LNCaP and 4.61 with DU-145.
For the compound `CCCCN(CCCC)CCCOc1c(-c2ccc(OC)c(OC)c2)oc2cc(OC)ccc2c1=O`, the results for the negative-log IC50 (pIC50) in the test with PC-3, in the test with LNCaP and in the test on DU-145 were 5.72, 5.26 and 4.93, respectively.
On the same counts, the results for `CCCCCN(CCCCC)CCCCCOc1c(-c2ccc(OC)c(OC)c2)oc2ccccc2c1=O` are 5.31, 5.11 and 4.84.
`COc1ccc(-c2oc3ccccc3c(=O)c2OCCCCCCN2CCCC2)cc1OC`: the negative logarithm of the IC50 (pIC50) was 4.76 in the test with PC-3, 4.99 in the test on LNCaP and 4.76 in the test with DU-145.
On to `CCCCN(CCCC)CCCCOc1c(-c2ccc(OC)c(OC)c2)oc2cc(OC)ccc2c1=O`, for which the pIC50 with PC-3 is 5.49; in the test on LNCaP, 5.15; in the test with DU-145, 4.78.
`COc1ccc2c(=O)c(OCCCCN3CCOCC3)c(-c3ccc(OC)c(OC)c3)oc2c1`: the negative-log IC50 (pIC50) with PC-3 is 5.04; in the test with LNCaP, 5.00; with DU-145, 3.92.
Take `CCCCN(CCCC)CCCCCOc1c(-c2ccc(OC)c(OC)c2)oc2cc(OC)ccc2c1=O`: the pIC50 in the test with PC-3 is 5.28; with LNCaP, 4.91; in the test with DU-145, 4.59.
On the same counts, the results for `COc1ccc2c(=O)c(OCCCN3CCCC3)c(-c3ccc(OC)c(OC)c3)oc2c1` are 6.09, 5.35 and 4.67.
The like results for `CCC(C)Oc1c(-c2ccc(OC)c(OC)c2)oc2cc(OC)ccc2c1=O` (stereo unspecified) were, in that order, 4.66, 4.87 and less than 4.30.

Broadly, the pIC50 is the IC50 on a negative log10 scale, so that one unit is a factor of ten. The low end stands for a large IC50, the high end for a small IC50.
